pKi: −log10 of the molar value. Values belong to the compound of their own block, whether it stands above or below them.
How the values were obtained:
Format in all cases: cell-based
[1] = Displacement of [3H]spiperone from human cloned dopamine D2L receptor D3.32E mutant expressed in HEK293 cells
How it was run: (§1)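 Wild-type or mutant receptor cDNA transiently transfected into HEK-293 cells (CaHPO4 or TransIT-293), grown in MEM with 10% FBS at 37 °C, 5% CO2, harvested 48 h post-transfection. Membranes prepared by homogenization and spin at 50000g.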

[2] = system: HEK293; assay: Selectivity ratio of Ki for human cloned dopamine D3 receptor V2.61F mutant to Ki for wild type human cloned dopamine D3 receptor expressed in HEK293 cells
How it was run: (§2)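 Wild-type or mutant receptor cDNA transiently transfected into HEK-293 cells, which were grown in MEM with 10% FBS at 37 °C and 5% CO2 and harvested 48 h after transfection. Membranes were homogenised and pelleted at 50000g. Competition against [3H]spiperone (0.1-0.7 nM final) used 20-200 μg/mL protein. Ki was derived from EC50, 2-18 independent experiments in triplicate. Ratios are mutant Ki over wild-type Ki.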

[3] = system: HEK293; assay: Selectivity ratio of Ki for human cloned dopamine D3 receptor V2.61F/FV3.28,3.29LM mutant to Ki for wild type human cloned dopamine D3 receptor expressed in HEK293 cells; how it was run: as §2
[4] = Displacement of [3H]spiperone from human cloned dopamine D2L receptor V2.61F/FV3.28,3.29LM mutant expressed in HEK293 cells; how it was run: as §1
[5] = target: D(3) dopamine receptor (Homo sapiens, UniProt P35462, V87F); assay: Displacement of [3H]spiperone from human cloned dopamine D3 receptor V2.61F mutant expressed in HEK293 cells
D(3) dopamine receptor (Homo sapiens, UniProt P35462, V87F), sequence (P35462 as listed by the source V87F): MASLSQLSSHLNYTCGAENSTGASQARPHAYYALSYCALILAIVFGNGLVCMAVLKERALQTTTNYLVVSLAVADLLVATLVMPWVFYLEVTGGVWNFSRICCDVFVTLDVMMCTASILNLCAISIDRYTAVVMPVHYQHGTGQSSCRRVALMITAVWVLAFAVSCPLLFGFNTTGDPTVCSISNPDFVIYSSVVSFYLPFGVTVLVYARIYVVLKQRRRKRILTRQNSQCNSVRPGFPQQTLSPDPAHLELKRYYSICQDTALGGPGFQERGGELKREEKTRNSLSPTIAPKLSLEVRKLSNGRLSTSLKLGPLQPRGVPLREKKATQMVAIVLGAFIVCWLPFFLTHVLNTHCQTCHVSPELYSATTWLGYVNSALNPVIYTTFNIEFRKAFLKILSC

[6] = system: HEK293; assay: Selectivity ratio of Ki for human cloned dopamine D2L receptor D3.32E mutant to Ki for wild type human cloned dopamine D2L receptor expressed in HEK293 cells; how it was run: as §2
[7] = system: CHO; assay: Selectivity ratio of Ki for human cloned dopamine D2L receptor to Ki for human cloned dopamine D3 receptor expressed in CHO cells
[8] = Displacement of [3H]spiperone from human cloned dopamine D2L receptor V2.61F mutant expressed in HEK293 cells; how it was run: as §1
[9] = system: HEK293; assay: Selectivity ratio of Ki for human cloned dopamine D3 receptor FV3.28,3.29LM mutant to Ki for wild type human cloned dopamine D3 receptor expressed in HEK293 cells; how it was run: as §2
[10] = target: D(3) dopamine receptor (Homo sapiens, UniProt P35462, F106L/V107M/V87F); assay: Displacement of [3H]spiperone from human cloned dopamine D3 receptor V2.61F/FV3.28,3.29LM mutant expressed in HEK293 cells
D(3) dopamine receptor (Homo sapiens, UniProt P35462, F106L/V107M/V87F), sequence (P35462 as listed by the source V87F/F106L/V107M): as the sequence (P35462 as listed by the source V87F) above, with F106L, V107M counted along it

[11] = target: D(3) dopamine receptor (Homo sapiens, UniProt P35462, D110E); assay: Displacement of [3H]spiperone from human cloned dopamine D3 receptor D3.32E mutant expressed in HEK293 cells
D(3) dopamine receptor (Homo sapiens, UniProt P35462, D110E), sequence (P35462 as listed by the source D110E): as the sequence (P35462 as listed by the source V87F) above, with F87V, D110E counted along it

[12] = system: HEK293; assay: Selectivity ratio of Ki for human cloned dopamine D3 receptor H6.55A mutant to Ki for wild type human cloned dopamine D3 receptor expressed in HEK293 cells; how it was run: as §2
[13] = system: HEK293; assay: Selectivity ratio of Ki for human cloned dopamine D2L receptor V2.61F/FV3.28,3.29LM mutant to Ki for wild type human cloned dopamine D2L receptor expressed in HEK293 cells; how it was run: as §2
[14] = system: HEK293; assay: Selectivity ratio of Ki for human cloned dopamine D3 receptor L2.64F mutant to Ki for wild type human cloned dopamine D3 receptor expressed in HEK293 cells; how it was run: as §2
[15] = system: HEK293; assay: Selectivity ratio of Ki for human cloned dopamine D3 receptor V180E/S182I mutant to Ki for wild type human cloned dopamine D3 receptor expressed in HEK293 cells; how it was run: as §2
[16] = Displacement of [3H]spiperone from human cloned dopamine D2L receptor H6.55A mutant expressed in HEK293 cells; how it was run: as §1
[17] = system: HEK293; assay: Selectivity ratio of Ki for human cloned dopamine D2L receptor H6.55A mutant to Ki for wild type human cloned dopamine D2L receptor expressed in HEK293 cells; how it was run: as §2
[18] = target: T1, D(4) dopamine receptor (Homo sapiens, UniProt P21917); assay: Displacement of [3H]spiperone from wild type human cloned dopamine D4 receptor expressed in HEK293 cells
T1 sequence (P21917 whole entry): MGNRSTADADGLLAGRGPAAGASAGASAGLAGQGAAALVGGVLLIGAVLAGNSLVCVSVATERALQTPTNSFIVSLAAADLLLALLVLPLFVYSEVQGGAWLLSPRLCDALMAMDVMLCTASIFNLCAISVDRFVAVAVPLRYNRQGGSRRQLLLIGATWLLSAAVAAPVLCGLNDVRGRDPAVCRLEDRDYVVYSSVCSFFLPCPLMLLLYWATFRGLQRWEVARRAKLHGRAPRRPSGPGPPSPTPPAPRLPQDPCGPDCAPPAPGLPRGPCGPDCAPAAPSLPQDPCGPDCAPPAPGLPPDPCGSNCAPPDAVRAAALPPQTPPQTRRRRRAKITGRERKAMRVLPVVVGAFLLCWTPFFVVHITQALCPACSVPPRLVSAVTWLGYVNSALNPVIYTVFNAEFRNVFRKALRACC

[19] = target: T2, D(3) dopamine receptor (Homo sapiens, UniProt P35462); assay: Displacement of [3H]spiperone from human cloned dopamine D3 receptor L2.64F mutant expressed in HEK293 cells
T2 sequence (P35462 whole entry): as the sequence (P35462 as listed by the source V87F) above, with S9G, F87V counted along it

[20] = target: T2, D(3) dopamine receptor; assay: Displacement of [3H]spiperone from human cloned dopamine D3 receptor FV3.28,3.29LM mutant expressed in HEK293 cells
[21] = system: HEK293; assay: Selectivity ratio of Ki for human cloned dopamine D2L receptor E181V/I183S mutant to Ki for wild type human cloned dopamine D2L receptor expressed in HEK293 cells; how it was run: as §2
[22] = system: HEK293; assay: Selectivity ratio of Ki for human cloned dopamine D2L receptor L2.64F mutant to Ki for wild type human cloned dopamine D2L receptor expressed in HEK293 cells; how it was run: as §2
[23] = system: HEK293; assay: Selectivity ratio of Ki for human cloned dopamine D2L receptor H6.55F mutant to Ki for wild type human cloned dopamine D2L receptor expressed in HEK293 cells; how it was run: as §2
[24] = target: D(3) dopamine receptor (Homo sapiens, UniProt P35462, H349A); assay: Displacement of [3H]spiperone from human cloned dopamine D3 receptor H6.55A mutant expressed in HEK293 cells
D(3) dopamine receptor (Homo sapiens, UniProt P35462, H349A), sequence (P35462 as listed by the source H349A): as the sequence (P35462 as listed by the source V87F) above, with F87V, H349A counted along it

[25] = target: T3, D(2) dopamine receptor (Homo sapiens, UniProt P14416); assay: Displacement of [3H]spiperone from wild type human cloned dopamine D2L receptor expressed in HEK293 cells
T3 sequence (P14416 whole entry): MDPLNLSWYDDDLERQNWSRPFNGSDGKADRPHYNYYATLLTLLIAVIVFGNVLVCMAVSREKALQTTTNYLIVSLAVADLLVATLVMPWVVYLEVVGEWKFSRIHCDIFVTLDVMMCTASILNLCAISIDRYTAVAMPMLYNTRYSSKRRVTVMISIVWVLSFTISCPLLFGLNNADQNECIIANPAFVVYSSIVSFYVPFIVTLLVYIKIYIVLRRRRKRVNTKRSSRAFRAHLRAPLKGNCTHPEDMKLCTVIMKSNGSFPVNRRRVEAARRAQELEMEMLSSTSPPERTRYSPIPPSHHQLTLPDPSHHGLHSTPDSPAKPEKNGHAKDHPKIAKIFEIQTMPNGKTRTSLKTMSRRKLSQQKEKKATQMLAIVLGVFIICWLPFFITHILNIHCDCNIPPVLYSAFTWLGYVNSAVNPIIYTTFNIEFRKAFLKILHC

[26] = Displacement of [3H]spiperone from human cloned dopamine D2L receptor L2.64F mutant expressed in HEK293 cells; how it was run: as §1
[27] = system: HEK293; assay: Selectivity ratio of Ki for human cloned dopamine D2L receptor FV3.28,3.29LM mutant to Ki for wild type human cloned dopamine D2L receptor expressed in HEK293 cells; how it was run: as §2
[28] = system: CHO; assay: Selectivity ratio of Ki for human cloned dopamine D2L receptor to Ki for human cloned dopamine D4 receptor expressed in CHO cells
[29] = target: D(3) dopamine receptor (Homo sapiens, UniProt P35462, S182I/V180E); assay: Displacement of [3H]spiperone from human cloned dopamine D3 receptor V180E/S182I mutant expressed in HEK293 cells
D(3) dopamine receptor (Homo sapiens, UniProt P35462, S182I/V180E), sequence (P35462 as listed by the source V180E/S182I): as the sequence (P35462 as listed by the source V87F) above, with F87V, V180E, S182I counted along it

[30] = target: D(2) dopamine receptor (Homo sapiens, UniProt P14416, E181V/I183S); assay: Displacement of [3H]spiperone from human cloned dopamine D2L receptor E181V/I183S mutant expressed in HEK293 cells; how it was run: as §2
D(2) dopamine receptor (Homo sapiens, UniProt P14416, E181V/I183S), sequence (P14416 whole entry E181V/I183S): as the sequence (P14416 whole entry) above, with E181V, I183S counted along it

[31] = system: HEK293; assay: Selectivity ratio of Ki for human cloned dopamine D3 receptor D3.32E mutant to Ki for wild type human cloned dopamine D3 receptor expressed in HEK293 cells; how it was run: as §2
[32] = Displacement of [3H]spiperone from human cloned dopamine D2L receptor H6.55F mutant expressed in HEK293 cells; how it was run: as §1
[33] = target: T2, D(3) dopamine receptor; assay: Displacement of [3H]spiperone from wild type human cloned dopamine D3 receptor expressed in HEK293 cells
[34] = Displacement of [3H]spiperone from human cloned dopamine D2L receptor FV3.28,3.29LM mutant expressed in HEK293 cells; how it was run: as §1
[35] = target: T3, D(2) dopamine receptor; assay: Displacement of [3H]spiperone from human cloned dopamine D2L receptor expressed in CHO cells
[36] = system: HEK293; assay: Selectivity ratio of Ki for human cloned dopamine D2L receptor V2.61F mutant to Ki for wild type human cloned dopamine D2L receptor expressed in HEK293 cells; how it was run: as §2
[37] = target: T1, D(4) dopamine receptor; assay: Displacement of [3H]spiperone from human cloned dopamine D4 receptor expressed in CHO cells
How it was run: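 Membranes from CHO cells stably expressing human D4 (Bmax 700-1800 fmol/mg). Curves fit by nonlinear regression, sigmoid model giving IC50 and slope; Ki ± SEM from 2-9 experiments in triplicate.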

[38] = target: T2, D(3) dopamine receptor; assay: Displacement of [3H]spiperone from human cloned dopamine D3 receptor expressed in CHO cells

pKi [5]: 6.13
pKi [10]: 6.49
pKi [11]: 6.19
pKi [18]: 7.59
pKi [19]: 6.13
pKi [20]: 6.37
pKi [24]: 8.47
pKi [25]: 8.66
pKi [29]: 8.10
pKi [30]: 7.59
pKi [33]: 7.59
pKi [35]: 8.85
pKi [37]: 8.06
pKi [38]: 7.74
Compound: CSc1ccccc1N1CCN(CCCNC(=O)c2cnn3ccccc23)CC1
pKi [1]: 6.80
Ratio Ki [2]: 29
Ratio Ki [3]: 0.31
pKi [4]: 7.70
Ratio Ki [6]: 74
Ratio Ki [7]: 0.08
pKi [8]: 7.00
Ratio Ki [9]: 12
Ratio Ki [12]: 0.5
Ratio Ki [13]: 9
Ratio Ki [14]: 17
Ratio Ki [15]: 0.13
pKi [16]: 10.00
Ratio Ki [17]: 0.05
Ratio Ki [21]: 12
Ratio Ki [22]: 303
Ratio Ki [23]: 7.7
pKi [26]: 6.18
Ratio Ki [27]: 16
Ratio Ki [28]: 0.16
Ratio Ki [31]: 25
pKi [32]: 7.77
pKi [34]: 7.46
Ratio Ki [36]: 45

Compound: COc1ccccc1N1CCN(CCCNC(=O)c2cnn3ccccc23)CC1
pKi [1]: 6.14
pKi [4]: 7.08
pKi [8]: 6.35
pKi [16]: 8.80
pKi [26]: 6.41
pKi [32]: 7.16
pKi [34]: 6.96

Compound: COc1ccccc1N1CCN(CCCCNC(=O)c2cc3ccccn3n2)CC1
pKi [1]: 5.46
pKi [4]: 6.92
pKi [8]: 6.04
pKi [16]: 7.68
pKi [26]: 6.03
pKi [32]: 6.47
pKi [34]: 6.66

— ChEMBL document CHEMBL1158482, “Dopamine D2, D3, and D4 selective phenylpiperazines as molecular probes to explore the origins of subtype specific receptor binding” (J Med Chem, 2009)
